Data as given in ChEMBL document CHEMBL1126657, “Benzylamine antioxidants: relationship between structure, peroxyl radical scavenging, lipid peroxidation inhibition, and cytoprotection” (1993).
Converted amounts (≈) assume the structure as drawn. The source made the active and inactive calls. The calls are words filed in the database; no cut-off is given here.

Columns and labels:
Oryctolagus cuniculus = species: Oryctolagus cuniculus; assay: Inhibition of iron-dependent peroxidation of rabbit vesicular membrane lipids (minimum test concentration that gave greater than 50% inhibition).; format: functional
Outline: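 Lipids from rabbit brain vesicular membranes were peroxidized in an iron-dependent system. Value is the minimum tested concentration giving ≥50% inhibition (μM), n = 3.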

[1] = Percent inhibition of 2,2'-azobis(2-amidinopropane)dihydrochloride induced decay of (R)-phycoerythrin fluorescence emission; format: functional; set-up: concentration or dose not given beside the values; conditions: dose or concentration not given here
Outline: (§1)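 R-PE (4.5 × 10⁻⁸ M stock) was mixed with test agent (3 μM stock; 1 μM final) in 75 mM phosphate buffer pH 7.0 and equilibrated 5 min at 37 °C. AAPH (12 mM stock, freshly made) was then added. Fluorescence (ex 544, em 590 nm) was read every 5 min for 25 min and normalized to 0 min. Percent inhibition at 15 min = (sample − AAPH)/(control − AAPH) × 100, n = 4.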

Rattus norvegicus [2] = species: Rattus norvegicus; assay: Percent viability of rat hippocampal neurons exposed to hydrogen peroxide (50 uM) in the presence of the test agent (5 uM); format: functional
Outline: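 Primary rat hippocampal neuron cultures were given test agent (5 μM) and exposed for 15 min to H2O2 (50 μM). Survival was scored by vital dye staining 18 h later. n = 3 cultures prepared on different days, mean ± SD.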

Rattus norvegicus [3] = assay: Hypotensive effect in anesthetized normotensive rat expressed as effective dose; No effect; format: functional, organism-based
[4] = percent inhibition of 2,2'-azobis(2-amidinopropane)dihydrochloride induced decay of (R)-phycoerythrin fluorescence emission; format: functional; set-up: concentration or dose not given beside the values; conditions: dose or concentration not given here; outline: as §1
Rattus norvegicus [5] = assay: Hypotensive effect in anesthetized normotensive rat expressed as effective dose; format: functional
Rattus norvegicus [6] = assay: Hypotensive effect in up to 0.1 mg/kg, slight pressor response (~16-17%) at 1 mg/kg; format: functional, organism-based
Rattus norvegicus [7] = assay: Hypotensive effect in anesthetized normotensive rat expressed as effective dose; Study; format: functional, organism-based

Compound | MIC (Oryctolagus cuniculus) [µM] | inhibition [1] [%] | Cell viability (Rattus norvegicus [2]) [%] | ED20 (Rattus norvegicus [3]) | inhibition [4] [%] | ED20 (Rattus norvegicus [5]) [mg/kg] | ED20 (Rattus norvegicus [6]) | ED20 (Rattus norvegicus [7])
CCCNCc1cc(OC)c(O)c(OC)c1.Cl | > 100 | 80.1 | 13.3 | inactive | – | – | – | –
CCCOC(=O)c1cc(O)c(O)c(O)c1 [PROPYL GALLATE] | 3 (≈ 0.637 µg/mL) | – | – | – | 40 | – | – | –
CCN(CC)Cc1cc(OC)c(O)c(OC)c1.Cl | > 100 | 66.7 | 3.7 | inactive | – | – | – | –
CNCc1cc(OC)c(O)c(OC)c1.Cl | > 100 | 75.8 | 7.5 | inactive | – | – | – | –
CCCN(CCC)Cc1cc(OC)c(O)c(OC)c1.Cl | > 100 | 63.7 | 5.4 | inactive | – | – | – | –
COc1cc(CN(CC(C)C)CC(C)C)cc(OC)c1O.Cl | 30 | 63.7 | 28.7 | inactive | – | – | – | –
CCCCCCCCCNCc1cc(OC)c(O)c(OC)c1.Cl | 5.3 | – | 47.1 | – | 52.9 | – | Pressor | –
CC(C)Oc1cc(CN2CCN(CCO)CC2)cc(OC(C)C)c1O.Cl.Cl | > 100 | 71.6 | 45.3 | inactive | – | – | – | –
CC(C)Oc1cc(CN(C)C)cc(OC(C)C)c1O.Cl | > 100 | 69.3 | 35.8 | inactive | – | – | – | –
CCCCCNCc1cc(OC)c(O)c(OC)c1.Cl | > 100 | 61.6 | 29 | inactive | – | – | – | –
COc1cc(CN(C)C)cc(OC)c1O.Cl | > 100 | 69 | 5.2 | inactive | – | – | – | –
CCCCCNCc1cc(OC(C)C)c(O)c(OC(C)C)c1.Cl | 30 | – | 42.8 | – | – | > 1 | – | –
CCCCCN(CCCCC)Cc1cc(OC)c(O)c(OC)c1.Cl | 30 | 50.6 | 35.5 | – | – | > 1 | – | –
CCC(CC)Oc1cc(CN(C)C)cc(OC(CC)CC)c1O.Cl | 10 | 66.8 | 15.2 | – | – | 0.42 | – | –
CCCCNCc1cc(OC)c(O)c(OC)c1.Cl | > 100 | 62.4 | 17.1 | inactive | – | – | – | –
CN(C)Cc1cc(OC2CCCC2)c(O)c(OC2CCCC2)c1.Cl | 10 | 74.3 | 28.9 | – | – | – | – | Study
CCNCc1cc(OC)c(O)c(OC)c1.Cl | > 100 | 71.8 | 3.1 | inactive | – | – | – | –
CCCCN(CCCC)Cc1cc(OC)c(O)c(OC)c1.Cl | > 100 | 66.6 | 26.4 | inactive | – | – | – | –
CCCCCCCNCc1cc(OC(C)C)c(O)c(OC(C)C)c1.Cl | 10 | – | 43.5 | – | – | > 1 | – | –
CCCCCCNCc1cc(OC)c(O)c(OC)c1.Cl | 100 | 65.2 | 42.6 | inactive | – | – | – | –

Now from value to molecule, other results behind:

MIC (Oryctolagus cuniculus) [µM] | Compound | inhibition [1] [%] | Cell viability (Rattus norvegicus [2]) [%] | ED20 (Rattus norvegicus [3]) | inhibition [4] [%] | ED20 (Rattus norvegicus [5]) [mg/kg] | ED20 (Rattus norvegicus [6]) | ED20 (Rattus norvegicus [7])
1 | CCCCCCOc1cc(CN(C)C)cc(OCCCCCC)c1O.Cl | – | 73.1 | – | 17.6 | 0.36 | – | –
10 | CCCCCCCCNCc1cc(OC)c(O)c(OC)c1.Cl | – | 59.8 | – | 60.9 | – | Pressor | –
30 | CCCCCCCNCc1cc(OC)c(O)c(OC)c1.Cl | – | 48.3 | – | 63.5 | – | – | –
2.3 | CCCCCCCOc1cc(CN(C)C)cc(OC)c1O.Cl | – | 44 | – | 62.5 | > 1 | – | –
2.3 | CCCCCOc1cc(CN(C)C)cc(OCCCCC)c1O.Cl | 44.9 | 51.2 | – | – | – | – | Study
10 | CCCCOc1cc(CN(C)C)cc(OCCCC)c1O.Cl | 73.3 | 35.8 | – | – | 1 | – | –
2.3 | CCCCCCCOc1cc(CN2CCN(CCO)CC2)cc(OC)c1O.Cl.Cl | – | 63 | – | 64.4 | > 1 | – | –
1 | CCCCCCCOc1cc(CN(C)C)cc(OCCCCCCC)c1O.Cl | – | 75.7 | – | 7.2 | – | – | –
30 | CCCCCCCOc1c(O)cc(CN(C)C)cc1O.Cl | – | 47 | – | 43.8 | – | – | –
30 | CCCCCCCOc1c(O)cc(CN2CCN(CCO)CC2)cc1O.Cl.Cl | – | 50.3 | – | 60.3 | – | – | –
30 | CCCOc1cc(CN(C)C)cc(OCCC)c1O.Cl | 91.8 | 31.3 | – | – | 1 | – | –
100 | CCOc1cc(CN(C)C)cc(OCC)c1O.Cl | 71.6 | 14.7 | inactive | – | – | – | –
